In brackets after ≈: the same amount, converted by molar mass.
How the values were obtained:
[1] = tested on: Candida tropicalis; assay: Antifungal activity against azole-resistant Candida tropicalis assessed as reduction in fungal growth incubated for 48 hrs by broth microdilution method; format: functional
Method in brief: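 CLSI broth microdilution in RPMI 1640 (glutamine, no bicarbonate) buffered to pH 7.0 with MOPS. Azole-resistant clinical C. tropicalis isolate, stored at -80 °C in glycerol, subcultured twice on Sabouraud dextrose agar. Inoculum from 24-h subcultures, final 0.5 to 2.5×10^3 cfu/ml. Compounds in DMSO, twofold final 1024–0.125 µg/ml. Incubated 35 °C, 48 h. MIC = lowest concentration fully inhibiting visible growth.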

[2] = tested on: Pichia kudriavzevii; assay: Antifungal activity against azole-susceptible Candida krusei ATCC 6258 assessed as reduction in fungal growth incubated for 48 hrs by broth microdilution method; format: functional; conditions: ATCC 6258, 48 h
Method in brief: (§1)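 CLSI broth microdilution in RPMI 1640 with MOPS at pH 7.0. Inoculum taken from 24-h Sabouraud subcultures, final 0.5-2.5×10^3 cfu/ml. Compounds in DMSO, twofold series 1024-0.125 µg/ml final. Incubated 48 h at 35 °C. MIC is the lowest concentration giving complete inhibition of visible growth. Fluconazole served as the reference.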

[3] = tested on: Candida albicans; assay: Antifungal activity against azole-susceptible Candida albicans ATCC 90028 assessed as reduction in fungal growth incubated for 48 hrs by broth microdilution method; format: functional; conditions: ATCC 90028, 48 h; method in brief: as §1
[4] = tested on: Candida parapsilosis; assay: Antifungal activity against azole-susceptible Candida parapsilosis ATCC 90018 assessed as reduction in fungal growth incubated for 48 hrs by broth microdilution method; format: functional; conditions: Lodderomyces parapsilosis, ATCC 90018, 48 h; method in brief: as §1
[5] = tested on: Candida albicans; assay: Disruption of Candida albicans SC5314 pre-formed mature biofilm assessed as reduction in biofilm biomass incubated for 24 hrs by spectrophotometry; format: functional
Method in brief: (§2)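 C. albicans SC5314 biofilms grown on a 96-peg lid (Calgary device, MBEC protocol) from 10^6 cfu/ml inoculum for 24 h at 37 °C. Pegs rinsed in 0.9% saline, then challenged 24 h at 35 °C with twofold dilutions, 512-0.5 µg/ml. MBIC: no well turbidity by visual inspection. MBEC: pegs sonicated into RPMI/2% glucose, regrowth overnight, OD 550 nm plus visual turbidity.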

[6] = tested on: Candida albicans; assay: Antibiofilm activity against Candida albicans SC5314 assessed as inhibition of biofilm formation by turbidity based visual inspection method; format: functional; method in brief: as §2
[7] = Cytotoxicity against human U937 cells assessed as cell viability at >= 8 ug/ml incubated for 24 to 48 hrs by MTT assay; format: cell-based, U-937; conditions: read-out: Activity
Method in brief: (§3)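 MTT assay on U937 monocytic cells, 4×10³ cells/well, in RPMI-1640 with 10% FBS. Eight concentrations, 0.125-32 µg/ml, DMSO ≤0.32% v/v, each in triplicate. Exposure 24 or 48 h at 37 °C, 5% CO₂, then MTT for 4 h. Formazan dissolved in SDS/DMF, absorbance read at 570 nm. Viability calculated relative to untreated cells.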

[8] = tested on: Candida albicans; assay: Antifungal activity against Candida albicans by broth dilution assay; format: functional; method in brief: as §1
[9] = tested on: U-937; assay: Cytotoxicity against human U937 cells assessed as cell viability at 0.125 to 32 ug/ml incubated for 24 to 48 hrs by MTT assay; format: cell-based; method in brief: as §3

Compound | MIC [1] [µg/mL] | MIC [2] [µg/mL] | MIC [3] [µg/mL] | MIC [4] [µg/mL] | MBEC [5] [µg/mL] | MBIC [6] [µg/mL] | viability [7] [%] | MIC [8] [µg/mL] | Activity [9]
CCc1ccc(C(=O)O/N=C(\Cn2ccnc2)c2ccc(Cl)cc2Cl)cc1.Cl | 8 | 256 | 128 | 128 | – | – | – | – | –
O=C(Cn1ccnc1)c1ccc(Cl)cc1Cl | – | 256 (≈ 1000 µM) | 128 (≈ 502 µM) | 32 (≈ 125 µM) | – | – | – | – | –
COc1ccc(C(=O)OC(Cn2ccnc2)c2ccc(Cl)cc2Cl)cc1.Cl (racemic) | 4 | 16 | 2 | 1 | 256 | 1 | – | – | –
Cl.O=C(OC(Cn1ccnc1)c1ccc(Cl)cc1Cl)c1ccc(-c2ccccc2)cc1 (racemic) | 512 | 1 | 0.25 | 0.25 | 256 | 2 | < 80 | – | –
O=C(OC(Cn1ccnc1)c1ccc(Cl)cc1Cl)c1ccc(-c2ccc(-c3ccccc3)cc2)cc1 (racemic) | – | 256 (≈ 499 µM) | 256 (≈ 499 µM) | 256 (≈ 499 µM) | – | – | – | – | –
Cl.O=C(CCCc1ccccc1)OC(Cn1ccnc1)c1ccc(Cl)cc1Cl (racemic) | 32 | 8 | 2 | 2 | 64 | 0.5 | – | – | –
Cl.O=C(O/N=C(\Cn1ccnc1)c1ccc(Cl)cc1Cl)c1ccc2ccccc2c1 | – | 256 | 256 | 256 | – | – | – | – | –
O/N=C(\Cn1ccnc1)c1ccc(Cl)cc1Cl | – | 256 (≈ 948 µM) | 32 (≈ 118 µM) | 32 (≈ 118 µM) | – | – | – | – | –
Cc1ccc(C(=O)O/N=C(\Cn2ccnc2)c2ccc(Cl)cc2Cl)cc1 | – | 256 (≈ 659 µM) | 128 (≈ 330 µM) | 256 (≈ 659 µM) | – | – | – | – | –
CSc1ccc(C(=O)OC(Cn2ccnc2)c2ccc(Cl)cc2Cl)cc1.Cl (racemic) | – | 28 | 8 | 16 | – | – | – | – | –
CC(C)(C)OC(=O)NCCCC(=O)OC(Cn1ccnc1)c1ccc(Cl)cc1Cl.Cl (racemic) | – | 128 | 8 | 16 | – | – | – | – | –
Cl.O=C(O/N=C(\Cn1ccnc1)c1ccc(Cl)cc1Cl)c1ccc(Cl)cc1Cl | – | 64 | 64 | 64 | – | – | – | – | –
O=C(O/N=C(\Cn1ccnc1)c1ccc(Cl)cc1Cl)c1ccccc1 | – | 32 (≈ 85.5 µM) | 32 (≈ 85.5 µM) | 32 (≈ 85.5 µM) | – | – | – | – | –
CCc1ccc(C(=O)OC(Cn2ccnc2)c2ccc(Cl)cc2Cl)cc1.Cl (racemic) | – | 256 | 256 | 256 | – | – | – | – | –
OC(Cn1ccnc1)c1ccc(Cl)cc1Cl (stereo not given) | 256 (≈ 996 µM) | 128 (≈ 498 µM) | 8 (≈ 31.1 µM) | 4 (≈ 15.6 µM) | – | – | – | – | –
Cl.O=C(OC(Cn1ccnc1)c1ccc(Cl)cc1Cl)c1ccc(C(F)(F)F)cc1 (racemic) | – | 256 | 256 | 256 | – | – | – | – | –
O=C(/C=C/c1ccccc1)O/N=C(\Cn1ccnc1)c1ccc(Cl)cc1Cl | 64 (≈ 160 µM) | 4 (≈ 9.99 µM) | 2 (≈ 5 µM) | 2 (≈ 5 µM) | 512 | 128 | – | – | –
N#Cc1ccc(C(=O)O/N=C(\Cn2ccnc2)c2ccc(Cl)cc2Cl)cc1 | – | 64 (≈ 160 µM) | 128 (≈ 321 µM) | 64 (≈ 160 µM) | – | – | – | – | –
Cl.O=C(OC(Cn1ccnc1)c1ccc(Cl)cc1Cl)c1ccc(Cl)cc1Cl (racemic) | – | 256 | 128 | 128 | – | – | – | 300 | –
O=C(O/N=C(\Cn1ccnc1)c1ccc(Cl)cc1Cl)C1CCCCC1 | – | 64 (≈ 168 µM) | 64 (≈ 168 µM) | 64 (≈ 168 µM) | – | – | – | – | –
CC(C)c1ccc(C(=O)O/N=C(\Cn2ccnc2)c2ccc(Cl)cc2Cl)cc1.Cl | – | 32 | 16 | 16 | – | – | – | – | –
C[C@@H]1[C@H](O)[C@@H](C)/C=C/C=C/C=C/C=C/C=C/C=C/C=C/[C@H](O[C@@H]2O[C@H](C)[C@@H](O)[C@H](N)[C@@H]2O)C[C@@H]2O[C@](O)(C[C@@H](O)C[C@@H](O)[C@H](O)CC[C@@H](O)C[C@@H](O)CC(=O)O[C@H]1C)C[C@H](O)[C@H]2C(=O)O [AMPHOTERICIN B] | – | – | – | – | 256 | 4 | – | – | –

Compound | MIC [1] [µg/mL] | MIC [2] [µg/mL] | MIC [3] [µg/mL] | MIC [4] [µg/mL] | MBEC [5] [µg/mL] | MBIC [6] [µg/mL] | viability [7] [%] | MIC [8] [µg/mL] | Activity [9]
CSc1ccc(C(=O)O/N=C(\Cn2ccnc2)c2ccc(Cl)cc2Cl)cc1.Cl | 16 | 64 | 2 | 2 | 256 | 2 | – | – | –
Cl.O=C(/C=C/c1ccccc1)OC(Cn1ccnc1)c1ccc(Cl)cc1Cl (racemic) | 4 | 1 | 0.5 | 1 | 64 | 0.5 | – | – | Non-Toxic
Cl.O=C(OC(Cn1ccnc1)c1ccc(Cl)cc1Cl)C1CCCC1 (racemic) | 8 | 16 | 1 | 2 | >1024 | 32 | – | – | –
CC(C)(C)c1ccc(C(=O)OC(Cn2ccnc2)c2ccc(Cl)cc2Cl)cc1.Cl (racemic) | – | 256 | 128 | 128 | – | – | – | 10 | –
Cl.O=C(O/N=C(\Cn1ccnc1)c1ccc(Cl)cc1Cl)c1ccc(-c2ccc(-c3ccccc3)cc2)cc1 | – | 256 | 128 | 128 | – | – | – | – | –
Cl.O=C(O/N=C(\Cn1ccnc1)c1ccc(Cl)cc1Cl)c1ccc([N+](=O)[O-])cc1 | – | 64 | 64 | 16 | – | – | – | – | –
Cl.N#Cc1ccc(C(=O)OC(Cn2ccnc2)c2ccc(Cl)cc2Cl)cc1 (racemic) | 16 | 64 | 8 | 4 | – | – | – | – | –
Cl.O=C(O/N=C(\Cn1ccnc1)c1ccc(Cl)cc1Cl)c1ccc(Cl)cc1 | – | 64 | 32 | 32 | – | – | – | – | –
Cl.O=C(OC(Cn1ccnc1)c1ccc(Cl)cc1Cl)c1ccc([N+](=O)[O-])cc1 (racemic) | 8 | 32 | 8 | 4 | – | – | – | > 300 | –
Cl.O=C(OC(Cn1ccnc1)c1ccc(Cl)cc1Cl)c1cc2ccccc2[nH]1 (racemic) | 1 | 0.5 | 0.125 | 0.25 | 128 | 2 | – | – | Non-Toxic
Cl.O=C(O/N=C(\Cn1ccnc1)c1ccc(Cl)cc1Cl)c1cc2ccccc2[nH]1 | 256 | 256 | 128 | 128 | – | – | – | – | –
CC(C)(C)c1ccc(C(=O)O/N=C(\Cn2ccnc2)c2ccc(Cl)cc2Cl)cc1 | 64 (≈ 149 µM) | 4 (≈ 9.3 µM) | 4 (≈ 9.3 µM) | 4 (≈ 9.3 µM) | 256 | 128 | – | – | –
CC(C)c1ccc(C(=O)OC(Cn2ccnc2)c2ccc(Cl)cc2Cl)cc1.Cl (racemic) | – | 128 | 256 | 128 | – | – | – | – | –
Cl.O=C(CCC(=O)c1ccccc1)OC(Cn1ccnc1)c1ccc(Cl)cc1Cl (racemic) | – | 32 | 16 | 8 | – | – | – | – | –
Cl.O=C(OC(Cn1ccnc1)c1ccc(Cl)cc1Cl)c1ccc2ccccc2c1 (racemic) | 1 | 2 | 1 | 1 | 256 | 0.5 | – | – | Non-Toxic
Cl.O=C(OC(Cn1ccnc1)c1ccc(Cl)cc1Cl)c1ccc(N2CCOCC2)cc1 (racemic) | – | 256 | 16 | 32 | – | – | – | – | –
OC(Cn1cncn1)(Cn1cncn1)c1ccc(F)cc1F [FLUCONAZOLE] | 512 (≈ 1670 µM) | 32 (≈ 104 µM) | 0.5 (≈ 1.63 µM) | 0.5 (≈ 1.63 µM) | – | – | – | – | –
Cl.O=C(OC(Cn1ccnc1)c1ccc(Cl)cc1Cl)C1CCCCC1 (racemic) | 16 | 32 | 8 | 4 | – | – | – | – | –
Cl.O=C(O/N=C(\Cn1ccnc1)c1ccc(Cl)cc1Cl)c1ccc2ccccc2n1 | – | 256 | 128 | 256 | – | – | – | – | –
O=C(O/N=C(\Cn1ccnc1)c1ccc(Cl)cc1Cl)c1ccc(-c2ccccc2)cc1 | 256 (≈ 568 µM) | 1 (≈ 2.22 µM) | 1 (≈ 2.22 µM) | 1 (≈ 2.22 µM) | 256 | 16 | – | – | Non-Toxic
COc1ccc(C(=O)O/N=C(\Cn2ccnc2)c2ccc(Cl)cc2Cl)cc1 | 64 (≈ 158 µM) | 1 (≈ 2.47 µM) | 0.5 (≈ 1.24 µM) | 1 (≈ 2.47 µM) | 512 | 2 | – | – | Non-Toxic
